Published values from different studies.
Lines come from different studies, so protocols differ.
Cell line: UACC-62
Read-out: cell growth or viability

With `COc1ccc(-c2ccc(-c3ccc(C(=N)N)nc3)s2)cc1` the GI50 was 1810 nM (SRB).
The GI50 of `Cc1cc(C)n(C(=S)[S][Au][PH](CCCCCC[PH]([Au][S]C(=S)n2nc(C)cc2C)(c2ccccc2)c2ccccc2)(c2ccccc2)c2ccccc2)n1` is reported as 250 nM.
The GI50 of `COc1cc(-c2ccc(-c3ccc(C(=N)N)nc3)s2)cc(OC)c1OC` is reported as 1730 nM (SRB).
For `O=C1NCCc2[nH]c(-c3ccncc3)cc21`, the IC50 was 6120 nM.
For `COc1ccc(C(=O)/C=C/c2cccnc2)cc1S(N)(=O)=O`, the GI50 was 12900 nM (SRB; 48 h).
The IC50 of `O=C1NC(=NCc2cccs2)S/C1=C\c1ccc2ncccc2c1` is reported as greater than 10000 nM.
With `COc1cccc(Oc2ccccc2NC(=O)CNC(=O)c2cccc3ccccc23)c1` the GI50 was 209 nM (SRB; 48 h).
`COc1ccc(C(=O)/C=C/c2cccc3ccccc23)cc1S(N)(=O)=O` gave an inhibition of 158% (SRB; 10 µM).
